Data set [1] has as its target T1, Sphingosine 1-phosphate receptor 1 (Homo sapiens, UniProt P21453). Put plainly: Agonist activity at EGFP-tagged S1P1 receptor expressed in human […] cells assessed as receptor internalization in endosomes after 60 mins. It is filed as functional, cell-based. A digest of the protocol:
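S1P1 Redistribution assay measuring agonist activity; EC50 values reported in μM.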

The target in data set [2] is T2, Sphingosine 1-phosphate receptor 4 (Homo sapiens, UniProt O95977).
T2 sequence (O95977 whole entry): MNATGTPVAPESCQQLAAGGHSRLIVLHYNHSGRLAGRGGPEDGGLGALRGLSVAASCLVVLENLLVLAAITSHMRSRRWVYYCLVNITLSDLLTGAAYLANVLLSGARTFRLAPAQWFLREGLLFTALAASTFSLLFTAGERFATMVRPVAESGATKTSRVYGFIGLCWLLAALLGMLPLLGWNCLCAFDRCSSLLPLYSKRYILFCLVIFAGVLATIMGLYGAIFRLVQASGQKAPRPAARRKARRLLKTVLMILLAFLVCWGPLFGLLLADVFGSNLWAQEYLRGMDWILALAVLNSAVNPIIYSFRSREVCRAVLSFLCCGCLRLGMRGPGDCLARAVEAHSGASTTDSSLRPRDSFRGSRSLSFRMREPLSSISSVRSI
In words: Agonist activity at human S1P4 expressed in CHO cells after 60 mins by [35S]GTPgammaS binding assay. The format is functional, cell-based. In general terms: GTPγS resists hydrolysis and so accumulates on activated G proteins.

Data set [3] can be described thus: Cytotoxicity against HLF cells. It is filed as cell-based. The note with it: human, read-out: TC50 (the source's name). The method in brief:
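Cytotoxicity was determined by the MTT method in HLF cells; TC50 values reported in μM.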

A short description of data set [4]: Ratio of TC50 for compound to FTY720 for HLF cells. The note with it: human. It is filed as ADME, cell-based.
Data set [5] relates to S1P1 receptor. Put plainly: Therapeutic index, ratio of TC50 for HLF cells to EC50 for S1P1 receptor. It is filed as cell-based. The note with it: human, read-out: TI.
The target of data set [6] is T1, Sphingosine 1-phosphate receptor 1. The note with it: UOS2, 3 uM.
For data set [7], the system named is Mus musculus. In words: Immunosuppressant activity in Balb/C mouse assessed as decrease in circulating CD3+ T cells at 0.1 mg/kg, po measured after 30 mins by flow cytometric analysis. Details: scale not given: the % may be the effect or the level left; call rule not given here. The format is functional, T-cell. A digest of the protocol: (§1)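 Oral dosing of BALB/C mice at 0.1, 0.3, 1, 3 or 10 mg/kg. Peripheral blood CD3+ T cells were counted, and the result is expressed as percent decrease of CD3+ cells.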
On the technique in general: In flow cytometry, cells or beads pass a laser one at a time.

In data set [8] the test system is Mus musculus. Put plainly: Immunosuppressant activity in Balb/C mouse assessed as decrease in circulating CD3+ T cells at 10 mg/kg, po measured after 30 mins by flow cytometric analysis. It is filed as functional, T-cell. Details: scale not given: the % may be the effect or the level left. The method in brief:
as §1

In data set [9] the test system is Mus musculus. Put plainly: Immunosuppressant activity in Balb/C mouse assessed as decrease in circulating CD3+ T cells at 1 mg/kg, po measured after 30 mins by flow cytometric analysis. The format is functional, T-cell. On the set-up: scale not given: the % may be the effect or the level left. A digest of the protocol: as §1
The subject of data set [10] is Mus musculus. In words: Immunosuppressant activity in Balb/C mouse assessed as decrease in circulating CD3+ T cells at 3 mg/kg, po measured after 30 mins by flow cytometric analysis. On the set-up: scale not given: the % may be the effect or the level left. It is filed as functional, T-cell. A digest of the protocol: as §1
For data set [11], the system named is Mus musculus. In words: Immunosuppressant activity in Balb/C mouse assessed as decrease in circulating CD3+ T cells at 0.3 mg/kg, po measured after 30 mins by flow cytometric analysis. The format is functional, T-cell. On the set-up: scale not given: the % may be the effect or the level left. A digest of the protocol:
as §1

Data set [12] has as its target T1, Sphingosine 1-phosphate receptor 1. The note with it: UOS2, 10 uM.
For data set [13], the system named is Mus musculus. In words: Immunosuppressant activity in po dosed Balb/C mouse assessed as decrease in circulating CD3+ T cells measured after 30 mins by flow cytometric analysis. The format is functional, organism-based. The note with it: T-cell. A digest of the protocol:
as §1

Experimental findings from ChEMBL document CHEMBL1933023, “Novel immunomodulators based on an oxazolin-2-one-4-carboxamide scaffold” (Bioorg Med Chem Lett, 2012) are described below.

T1 sequence (P21453 whole entry): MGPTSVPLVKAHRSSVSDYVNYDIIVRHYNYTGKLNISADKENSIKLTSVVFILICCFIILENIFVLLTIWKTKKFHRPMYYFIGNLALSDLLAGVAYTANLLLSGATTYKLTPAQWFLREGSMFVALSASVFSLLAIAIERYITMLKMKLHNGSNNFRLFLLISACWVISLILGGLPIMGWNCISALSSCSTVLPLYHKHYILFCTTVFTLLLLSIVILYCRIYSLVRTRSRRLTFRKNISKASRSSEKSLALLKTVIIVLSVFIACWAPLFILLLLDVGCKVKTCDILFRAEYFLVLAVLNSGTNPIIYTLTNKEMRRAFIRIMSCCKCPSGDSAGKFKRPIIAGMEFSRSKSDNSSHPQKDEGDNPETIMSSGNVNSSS

The EC50 is the midpoint of the concentration-response curve. For `NC(=O)C1(CCc2ccc(OCc3ccccc3Cl)cc2)COC(=O)N1` (stereo unspecified), in data set [1] (read-out: EC50), the half-maximal effective concentration (EC50) is greater than 100 µM.
Usually IC50 stands for the concentration that inhibits the measured activity by half. In [2], `CCCCCCCCc1ccc(CC[C@](N)(CO)COP(=O)(O)O)cc1` [FTY720-P] showed an IC50 of 0.0022 µM.
Consider `NC(=O)C1(CCc2ccc(OCCCc3ccccc3)cc2)COC(=O)N1` (stereo unspecified), for which, in data set [3], the CC50 worked out at 26.4 µM. Besides, the values for the selectivity ratio in data set [4] and in data set [5] were 8 and 7.28, respectively. Besides, the EC50 in [1] (read-out: EC50) is 3.63 µM.
A word on the Emax: it is the maximal effect, on the per cent scale that the assay sets. As for `CCCCCCCCc1ccc(CCC(N)(CO)CO)cc1.Cl` [FINGOLIMOD HYDROCHLORIDE], the CC50 in [3] was 3.15 µM. The Emax came to 37% in [6] and 54% in data set [12]. The Activity in [7] came out at 9.7%; in [8], 86.6%; in data set [9], 79%; in [10] it was 80.7%; in [11] it was 47.2%.
In the case of `CCCCCCCCOc1ccc(CCC2(C(N)=O)COC(=O)N2)cc1` (stereo unspecified), in data set [3], the CC50 was found to be 121 µM. For the same compound, the half-maximal effective concentration (EC50) in [1] (read-out: EC50) was determined as 2.84 µM. The Activity entry in [13] was “Dose-dependent effect”; in [8], 84.3%; in [9], 20%; in [10], 53%; in data set [11], 1.7%. In addition, in data set [5], the selectivity ratio worked out at 42.6.
In the case of `NC(=O)C1(CCc2ccc(OCc3ccc(Cl)cc3)cc2)COC(=O)N1` (stereo unspecified), the CC50 in [3] was found to be 27.9 µM. Also, the values for the selectivity ratio in data set [4] and in data set [5] were 8 and 25.4, respectively. Besides, in [1] (read-out: EC50), the concentration for a half-maximal effect (EC50) turned out to be 1.1 µM.
For `Cc1ccccc1COc1ccc(CCC2(C(N)=O)COC(=O)N2)cc1` (stereo unspecified), the 50% effective concentration (EC50) entry in data set [1] (uos2) is given as “Not Active”.
With `CC(C)(C)c1ccc(COc2ccc(CCC3(C(N)=O)COC(=O)N3)cc2)cc1` (stereo unspecified), the CC50 in [3] was 25.4 µM. Besides, the selectivity ratio in [4] was 8; in data set [5], 9.35. Further, the EC50 in [1] (read-out: EC50) came out at 2.72 µM.
